The source of these data is ChEMBL document CHEMBL1629622, “Isolation of VanB-type Enterococcus faecalis strains from nosocomial infections: first report of the isolation and identification of the pheromone-responsive plasmids pMG2200, Encoding VanB-type vancomycin resistance and a Bac41-type bacteriocin, and pMG2201, encoding erythromycin resistance and …” (2009).

Values after ≈ are worked out from the molar mass of the structure shown.

For orientation: MIC means the least concentration at which growth counts as inhibited. The low end stands for greater potency, the high end for weaker potency.

What all share (format): functional
For assay [1], the system named is Enterococcus faecalis. Description: Antimicrobial activity against Enterococcus faecalis NKH7 harboring pMG2200-like plasmid after 24 hrs by agar dilution method. The method, boiled down:
(§1)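 Agar dilution MICs on clinical E. faecalis isolates. Overnight Mueller-Hinton broth culture diluted 100-fold; ~5 × 10^5 cells inoculated onto Mueller-Hinton medium holding a concentration series of each drug. Incubated at 37°C and read at 24 h. Testing and interpretation follow CLSI (NCCLS) standards, with E. faecium ATCC 9790 as control strain.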
On the technique in general: In agar dilution, organisms are placed on agar that contains the substance at set levels.

In assay [2] the test system is Enterococcus faecalis. Briefly: Antimicrobial activity against Enterococcus faecalis NKH2 harboring pMG2200-like and pMG2201-like plasmids after 24 hrs by agar dilution method. The method, boiled down:
as §1

Assay [3] deals with Enterococcus faecalis. Description: Antimicrobial activity against Enterococcus faecalis NKH5 harboring pMG2200-like plasmid after 24 hrs by agar dilution method. The method, boiled down: as §1
The subject of assay [4] is Enterococcus faecalis. Description: Antimicrobial activity against Enterococcus faecalis NKH15 harboring pMG2200-like and pMG2201-like plasmids after 24 hrs by agar dilution method. Put shortly: as §1
Assay [5] concerns Enterococcus faecalis. Description: Antimicrobial activity against Enterococcus faecalis NKH4 harboring pMG2200-like and pMG2201-like plasmids after 24 hrs by agar dilution method. Put shortly:
as §1

Assay [6] has as its system Enterococcus faecalis. Briefly: Antimicrobial activity against Enterococcus faecalis NKH1 harboring pMG2200-like plasmid after 24 hrs by agar dilution method. Put shortly:
as §1

Assay [7] deals with Enterococcus faecalis. Briefly: Antimicrobial activity against Enterococcus faecalis NKH6 harboring pMG2200-like and pMG2201-like plasmids after 24 hrs by agar dilution method. The method, boiled down: as §1
The subject of assay [8] is Enterococcus faecalis. Briefly: Antimicrobial activity against Enterococcus faecalis NKH13 harboring pMG2200-like and pMG2201-like plasmids after 24 hrs by agar dilution method. The method, boiled down: as §1
Assay [9] deals with Enterococcus faecalis. Briefly: Antimicrobial activity against Enterococcus faecalis NKH14 harboring pMG2200-like and pMG2201-like plasmids after 24 hrs by agar dilution method. The method, boiled down:
as §1

Assay [10] relates to Enterococcus faecalis. Briefly: Antimicrobial activity against Enterococcus faecalis NKH18 harboring pMG2200-like and pMG2201-like plasmids after 24 hrs by agar dilution method. The method, boiled down:
as §1

The test system of assay [11] is Enterococcus faecalis. Description: Antimicrobial activity against Enterococcus faecalis NKH9 harboring pMG2200-like and pMG2201-like plasmids after 24 hrs by agar dilution method. Put shortly: as §1
The subject of assay [12] is Enterococcus faecalis. Description: Antimicrobial activity against Enterococcus faecalis NKH3 harboring pMG2200-like and pMG2201-like plasmids after 24 hrs by agar dilution method. Put shortly:
as §1

The test system of assay [13] is Enterococcus faecalis. Description: Antimicrobial activity against Enterococcus faecalis NKH11 harboring pMG2200-like plasmid after 24 hrs by agar dilution method. The method, boiled down:
as §1

Assay [14] has as its system Enterococcus faecalis. Description: Antimicrobial activity against Enterococcus faecalis NKH8 harboring pMG2200-like and pMG2201-like plasmids after 24 hrs by agar dilution method. The method, boiled down:
as §1

Assay [15] relates to Enterococcus faecalis. Briefly: Antimicrobial activity against Enterococcus faecalis NKH17 harboring pMG2200-like plasmid after 24 hrs by agar dilution method. Put shortly: as §1
The test system of assay [16] is Enterococcus faecalis. Description: Antimicrobial activity against Enterococcus faecalis NKH10 harboring pMG2200-like and pMG2201-like plasmids after 24 hrs by agar dilution method. The method, boiled down: as §1
The subject of assay [17] is Enterococcus faecalis. Briefly: Antimicrobial activity against Enterococcus faecalis NKH12 harboring pMG2200-like and pMG2201-like plasmids after 24 hrs by agar dilution method. Put shortly:
as §1

Assay [18] deals with Enterococcus faecalis. Description: Antimicrobial activity against Enterococcus faecalis NKH16 harboring pMG2200-like plasmid after 24 hrs by agar dilution method. Put shortly: as §1

Regarding `NC[C@H]1O[C@H](O[C@H]2[C@H](O)[C@@H](O[C@H]3O[C@H](CO)[C@@H](O)[C@H](N)[C@H]3O)[C@H](N)C[C@@H]2N)[C@H](O)[C@@H](O)[C@@H]1O` [KANAMYCIN], the MIC with Enterococcus faecalis [1] (NKH7, 24 h) was above 1020 µg/mL; in the assay on Enterococcus faecalis [2] (NKH2, 24 h), above 1020 µg/mL; with Enterococcus faecalis [3] (NKH5, 24 h) it was above 1020 µg/mL; against Enterococcus faecalis [4] (NKH15, 24 h), above 1020 µg/mL; in the assay with Enterococcus faecalis [5] (NKH4, 24 h) it was above 1020 µg/mL; against Enterococcus faecalis [6] (NKH1, 24 h) it was above 1020 µg/mL. Further, the MIC against Enterococcus faecalis [7] (NKH6, 24 h) is above 1020 µg/mL; with Enterococcus faecalis [8] (NKH13, 24 h) it was above 1020 µg/mL; against Enterococcus faecalis [9] (NKH14, 24 h) it was above 1020 µg/mL; against Enterococcus faecalis [10] (NKH18, 24 h), above 1020 µg/mL; in the assay on Enterococcus faecalis [11] (NKH9, 24 h), above 1020 µg/mL; against Enterococcus faecalis [12] (NKH3, 24 h), above 1020 µg/mL. Moreover, the minimum inhibitory concentration (MIC) with Enterococcus faecalis [13] (NKH11, 24 h) was above 1020 µg/mL; with Enterococcus faecalis [14] (NKH8, 24 h) it was above 1020 µg/mL; in the assay on Enterococcus faecalis [15] (NKH17, 24 h), above 1020 µg/mL; with Enterococcus faecalis [16] (NKH10, 24 h) it was above 1020 µg/mL; in the assay on Enterococcus faecalis [17] (NKH12, 24 h), above 1020 µg/mL; against Enterococcus faecalis [18] (NKH16, 24 h), above 1020 µg/mL.
With `CN[C@@H]1[C@H](O[C@H]2[C@H](O[C@H]3[C@H](O)[C@@H](O)[C@H](N=C(N)N)[C@@H](O)[C@@H]3N=C(N)N)O[C@@H](C)[C@]2(O)C=O)O[C@@H](CO)[C@H](O)[C@H]1O` [STREPTOMYCIN], the MIC against Enterococcus faecalis [1] (NKH7, 24 h) turned out to be 32 µg/mL (≈ 55 µM); with Enterococcus faecalis [2] (NKH2, 24 h), 32 µg/mL (≈ 55 µM); with Enterococcus faecalis [3] (NKH5, 24 h), 32 µg/mL (≈ 55 µM); against Enterococcus faecalis [4] (NKH15, 24 h), 32 µg/mL (≈ 55 µM); in the assay with Enterococcus faecalis [5] (NKH4, 24 h), 32 µg/mL (≈ 55 µM); against Enterococcus faecalis [6] (NKH1, 24 h), 32 µg/mL (≈ 55 µM). For the same molecule, the MIC in the assay on Enterococcus faecalis [7] (NKH6, 24 h) was determined as 32 µg/mL (≈ 55 µM); against Enterococcus faecalis [8] (NKH13, 24 h), 32 µg/mL (≈ 55 µM); in the assay with Enterococcus faecalis [9] (NKH14, 24 h) it was 32 µg/mL (≈ 55 µM); against Enterococcus faecalis [10] (NKH18, 24 h) it was 32 µg/mL (≈ 55 µM); in the assay on Enterococcus faecalis [11] (NKH9, 24 h), 32 µg/mL (≈ 55 µM); against Enterococcus faecalis [12] (NKH3, 24 h) it was 32 µg/mL (≈ 55 µM). The MIC was 32 µg/mL (≈ 55 µM) in the assay on Enterococcus faecalis [13] (NKH11, 24 h); 32 µg/mL (≈ 55 µM) in the assay with Enterococcus faecalis [14] (NKH8, 24 h); 32 µg/mL (≈ 55 µM) in the assay with Enterococcus faecalis [15] (NKH17, 24 h); 32 µg/mL (≈ 55 µM) with Enterococcus faecalis [16] (NKH10, 24 h); 32 µg/mL (≈ 55 µM) in the assay with Enterococcus faecalis [17] (NKH12, 24 h); 32 µg/mL (≈ 55 µM) in the assay with Enterococcus faecalis [18] (NKH16, 24 h).
For `CN(C)[C@@H]1C(O)=C(C(N)=O)C(=O)[C@@]2(O)C(O)=C3C(=O)c4c(O)cccc4[C@@](C)(O)[C@H]3C[C@@H]12` [TETRACYCLINE], the MIC was determined as 64 µg/mL (≈ 144 µM) in the assay with Enterococcus faecalis [1] (NKH7, 24 h); 64 µg/mL (≈ 144 µM) in the assay on Enterococcus faecalis [2] (NKH2, 24 h); 64 µg/mL (≈ 144 µM) in the assay with Enterococcus faecalis [3] (NKH5, 24 h); 32 µg/mL (≈ 72 µM) in the assay with Enterococcus faecalis [4] (NKH15, 24 h); 32 µg/mL (≈ 72 µM) with Enterococcus faecalis [5] (NKH4, 24 h); 64 µg/mL (≈ 144 µM) against Enterococcus faecalis [6] (NKH1, 24 h). The minimal inhibitory concentration (MIC) in the assay with Enterococcus faecalis [7] (NKH6, 24 h) stood at 64 µg/mL (≈ 144 µM); in the assay with Enterococcus faecalis [8] (NKH13, 24 h), 64 µg/mL (≈ 144 µM); in the assay on Enterococcus faecalis [9] (NKH14, 24 h) it was 64 µg/mL (≈ 144 µM); in the assay on Enterococcus faecalis [10] (NKH18, 24 h) it was 32 µg/mL (≈ 72 µM); in the assay on Enterococcus faecalis [11] (NKH9, 24 h), 64 µg/mL (≈ 144 µM); against Enterococcus faecalis [12] (NKH3, 24 h) it was 32 µg/mL (≈ 72 µM). The MIC is 64 µg/mL (≈ 144 µM) with Enterococcus faecalis [13] (NKH11, 24 h); 64 µg/mL (≈ 144 µM) against Enterococcus faecalis [14] (NKH8, 24 h); 32 µg/mL (≈ 72 µM) against Enterococcus faecalis [15] (NKH17, 24 h); 64 µg/mL (≈ 144 µM) against Enterococcus faecalis [16] (NKH10, 24 h); 64 µg/mL (≈ 144 µM) in the assay on Enterococcus faecalis [17] (NKH12, 24 h); 32 µg/mL (≈ 72 µM) in the assay with Enterococcus faecalis [18] (NKH16, 24 h).
As to `CN[C@H](CC(C)C)C(=O)N[C@H]1C(=O)N[C@@H](CC(N)=O)C(=O)N[C@H]2C(=O)N[C@H]3C(=O)N[C@H](C(=O)N[C@H](C(=O)O)c4cc(O)cc(O)c4-c4cc3ccc4O)[C@H](O)c3ccc(c(Cl)c3)Oc3cc2cc(c3O[C@@H]2O[C@H](CO)[C@@H](O)[C@H](O)[C@H]2O[C@H]2C[C@](C)(N)[C@H](O)[C@H](C)O2)Oc2ccc(cc2Cl)[C@H]1O` [VANCOMYCIN], the MIC with Enterococcus faecalis [2] (NKH2, 24 h) worked out at 256 µg/mL (≈ 177 µM); in the assay with Enterococcus faecalis [6] (NKH1, 24 h) it was 128 µg/mL (≈ 88.3 µM); against Enterococcus faecalis [8] (NKH13, 24 h), 256 µg/mL (≈ 177 µM); in the assay with Enterococcus faecalis [9] (NKH14, 24 h), 256 µg/mL (≈ 177 µM); against Enterococcus faecalis [11] (NKH9, 24 h) it was 256 µg/mL (≈ 177 µM); in the assay with Enterococcus faecalis [14] (NKH8, 24 h) it was 256 µg/mL (≈ 177 µM). For the same molecule, the MIC amounted to 32 µg/mL (≈ 22.1 µM) against Enterococcus faecalis [15] (NKH17, 24 h); 256 µg/mL (≈ 177 µM) with Enterococcus faecalis [16] (NKH10, 24 h); 256 µg/mL (≈ 177 µM) against Enterococcus faecalis [17] (NKH12, 24 h).
Consider GENTAMICIN, for which the minimal inhibitory concentration (MIC) against Enterococcus faecalis [1], against Enterococcus faecalis [2], in the assay on Enterococcus faecalis [3], against Enterococcus faecalis [4], against Enterococcus faecalis [5] and in the assay with Enterococcus faecalis [6] was above 1020 µg/mL throughout. Moreover, the MIC with Enterococcus faecalis [7] is above 1020 µg/mL; in the assay with Enterococcus faecalis [8], above 1020 µg/mL; against Enterococcus faecalis [9] it was above 1020 µg/mL; in the assay with Enterococcus faecalis [10], above 1020 µg/mL; with Enterococcus faecalis [11], 1020 µg/mL; in the assay with Enterococcus faecalis [12] it was above 1020 µg/mL. Besides, the MIC in the assay with Enterococcus faecalis [13], against Enterococcus faecalis [14], in the assay on Enterococcus faecalis [15], in the assay on Enterococcus faecalis [16], with Enterococcus faecalis [17] and in the assay on Enterococcus faecalis [18] was above 1020 µg/mL in each case.
